Data on 1 compound can be found in ChEMBL document CHEMBL1124929, “Indolo[2,1-a]isoquinolines. Syntheses, steroid hormone receptor binding affinities, and cytostatic activity” (1990).

For experiment [1], the system named is MDA-MB-231. The experiment in a line: Cytostatic effect on hormone-independent MDA-MB 231 human breast cancer cell proliferation at 1x10E-6M. Format: functional. The essentials: (§1)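 Cells were plated at about 2 × 10⁴ per well in six-well dishes. MCF-7 cells were grown in modified improved MEM with 5% NCS, switched to charcoal-treated NCS two weeks before the test, and exposed for 5 days with a re-dose on day 4. MDA-MB 231 cells were grown in McCoy 5a with 10% NCS and exposed for 2 days. Compounds were given 1 day after plating in 0.1% DMSO, with DMSO-matched controls. Read-out was cell number as % T/C, mean of three experiments with six dishes.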

The subject of experiment [2] is MCF7. The experiment in a line: Effect on [3H]thymidine incorporation into MCF-7 human breast cancer cells at 5x10E-6M. The experiment is classed as functional. The essentials:
(§2)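 Cells were seeded at ~2 × 10⁴ per well, treated from the next day in 0.1% DMSO, with DMSO controls. MCF-7 cells were held in charcoal-stripped NCS for 2 weeks, treated for 5 days and re-dosed on day 4. MDA-MB 231 cells were grown in McCoy 5a/10% NCS and treated for 2 days. At the end, 1 µCi [³H]thymidine per well was added for 2 h. Result is % T/C, mean of three experiments × six dishes.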
A general note: Uptake of a labelled nucleoside into DNA is a usual measure of proliferation.

The target of experiment [3] is T1, Estrogen receptor (Mus musculus) (UniProt O08537+P19785). As to the kind of experiment: Estrogenic activity in uterotrophic assay in immature mice at 250 ug subcutaneous dose. The experiment is classed as functional. The method in brief:
(§3)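 Immature female NMRI mice, 20 days old, in groups of 6-10, were dosed sc once daily for three consecutive days. Compounds were given in PEG/0.9% saline 1:1; vehicle controls were included. Animals were killed 24 h after the last dose. Uteri were fixed in Bouin solution and the effect was taken as uterine dry weight (mg)/body weight (g) ×100, given as mean ± SD.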

Experiment [4] addresses T1, Estrogen receptor (Mus musculus). The experiment in a line: Estrogenic activity in uterotrophic assay in immature mice at 2 ug subcutaneous dose. The experiment is classed as functional. The method in brief:
as §3

For experiment [5], the system named is MCF7. The experiment in a line: Effect on [3H]thymidine incorporation into MCF-7 human breast cancer cells at 1x10E-6M. The experiment is classed as functional. The method in brief:
as §2

Experiment [6] has as its system MDA-MB-231. The experiment in a line: Effect on [3H]thymidine incorporation into MDA-MB 231 human breast cancer cells at 1x10E-5 M. Format: functional. The essentials: as §2
Experiment [7] deals with Estrogen receptor (Bos taurus) (UniProt Q9XSB5+P49884). As to the kind of experiment: Relative binding affinity(RBA) for 50% displacement of [3H]-estradiol from Estrogen receptor compared to 17-beta-estradiol. The experiment is classed as protein assay. The essentials: (§4)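 Receptor source was calf uterine cytosol (105000g supernatant, 3 mg/mL protein in assay). Buffers were Tris/EDTA pH 7.4, with NaN₃ for ER, molybdate/glycerol for AR, and sucrose for PR. Tracers were 1 nM [³H]estradiol, [³H]mibolerone or [³H]Org 2058. Incubation was at 0–4 °C for 16 h (ER) or 2 h (AR, PR), with 4–6 competitor concentrations. Nonspecific binding used 2 µM of the unlabeled hormone. Separation was by dextran-coated charcoal. RBA is the ratio of IC50 values for hormone and compound ×100, mean of two triplicate experiments.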

Experiment [8] addresses T1, Estrogen receptor (Mus musculus). As to the kind of experiment: Estrogenic activity in uterotrophic assay in immature mice at 50.0 ug subcutaneous dose. The experiment is classed as functional. The method in brief:
as §3

Experiment [9] deals with T2, Androgen receptor (Mus musculus) (UniProt P19091).
T2 sequence (whole entry): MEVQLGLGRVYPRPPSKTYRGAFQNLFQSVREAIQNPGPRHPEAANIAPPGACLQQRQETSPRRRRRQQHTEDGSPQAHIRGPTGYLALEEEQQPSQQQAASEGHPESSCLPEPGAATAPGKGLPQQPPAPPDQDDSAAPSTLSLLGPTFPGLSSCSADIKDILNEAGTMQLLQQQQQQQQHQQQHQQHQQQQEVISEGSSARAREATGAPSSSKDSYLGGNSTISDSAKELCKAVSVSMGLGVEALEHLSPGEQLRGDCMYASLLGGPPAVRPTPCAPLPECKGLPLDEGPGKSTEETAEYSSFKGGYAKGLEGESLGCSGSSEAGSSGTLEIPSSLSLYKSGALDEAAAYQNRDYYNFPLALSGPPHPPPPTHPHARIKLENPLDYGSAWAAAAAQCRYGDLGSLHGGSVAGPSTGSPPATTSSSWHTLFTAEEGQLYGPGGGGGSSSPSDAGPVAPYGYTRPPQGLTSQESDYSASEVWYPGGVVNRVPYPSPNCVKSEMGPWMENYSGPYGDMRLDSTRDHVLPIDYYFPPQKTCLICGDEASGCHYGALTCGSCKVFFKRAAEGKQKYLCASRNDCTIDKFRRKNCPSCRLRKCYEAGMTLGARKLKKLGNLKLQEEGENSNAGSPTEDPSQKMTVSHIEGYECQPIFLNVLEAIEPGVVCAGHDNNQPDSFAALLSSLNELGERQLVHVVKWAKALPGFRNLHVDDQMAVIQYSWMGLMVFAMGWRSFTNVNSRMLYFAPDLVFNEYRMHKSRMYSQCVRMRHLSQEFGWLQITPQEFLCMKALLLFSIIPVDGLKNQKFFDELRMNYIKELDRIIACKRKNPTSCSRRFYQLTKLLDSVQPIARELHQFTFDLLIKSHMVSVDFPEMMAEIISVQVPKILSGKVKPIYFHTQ
As to the kind of experiment: Relative effect on seminal vesicle weight in adult and castrated mice at 10 ug dose. The experiment is classed as functional, tissue-based. The method in brief: (§5)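 Adult male mice, 23–25 g, six per group, were used intact or castrated via the scrotal route under ether 5 days before the test. Castrates received 0.3 mg testosterone propionate daily. Compounds were injected daily in olive oil for nine days. Seminal vesicles were taken 24 h later, fixed in Bouin solution, dried overnight at 100 °C and weighed. Result is organ mg/body g ×100; % inhibition = [1 − treated/control] × 100.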

Experiment [10] has as its system MCF7. The experiment in a line: Effect on hormone-dependent MCF-7 human breast cancer cell proliferation at 1x10E-5 M. Format: functional. The essentials:
as §1

The target of experiment [11] is T1, Estrogen receptor (Mus musculus). The experiment in a line: Inhibition of 0.4 ug estrone-stimulated uterine growth in mice at 250 ug subcutaneous dose. Format: functional. The essentials:
(§6)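 Immature 20-day-old female NMRI mice received sc injections on three consecutive days. Each injection held 0.4 µg estrone plus the compound in PEG/saline 1:1. […] Significance was tested by Mann-Whitney U test.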

For the next experiment, the species on record is Bos taurus. The experiment in a line: Relative binding affinity(RBA) as ratio of progesterone and compound required to displace [3H]-org 2058 binding to Progesterone receptor by 50%. The essentials: as §4
Experiment [12] has as its target T2, Androgen receptor (Mus musculus). As to the kind of experiment: Inhibition of seminal vesicle weight in intact mice at 100 ug.
For experiment [13], the target named is T1, Estrogen receptor (Mus musculus). As to the kind of experiment: Inhibition of 0.4 ug estrone-stimulated uterine growth in mice at 10.0 ug subcutaneous dose. Format: functional. The method in brief: as §6
Experiment [14] shares this target. As to the kind of experiment: Estrogenic activity in uterotrophic assay in immature mice at 10.0 ug subcutaneous dose. The experiment is classed as functional. The essentials:
as §3

Experiment [15] relates to MDA-MB-231. As to the kind of experiment: Effect on [3H]thymidine incorporation into MDA-MB 231 human breast cancer cells at 5x10E-6M. The experiment is classed as functional. The method in brief:
as §2

The target in experiment [16] is T1, Estrogen receptor (Mus musculus). As to the kind of experiment: Estrogenic activity in uterotrophic assay in immature mice at 125 ug subcutaneous dose. Format: functional. The method in brief: as §3
Experiment [17] deals with MDA-MB-231. As to the kind of experiment: Cytostatic effect on hormone-independent MDA-MB 231 human breast cancer cell proliferation at5x10E-6M. The experiment is classed as functional. The essentials: as §1
Experiment [18] concerns MCF7. As to the kind of experiment: Effect on [3H]thymidine incorporation into MCF-7 human breast cancer cells at 1x10E-7M. The experiment is classed as functional. The method in brief:
as §2

The target of experiment [19] is T2, Androgen receptor (Mus musculus). As to the kind of experiment: Relative effect on seminal vesicle weight in adult and castrated mice supplemented with 0.3 mg TP at 1000 ug dose. The experiment is classed as functional, tissue-based. The method in brief:
as §5

The target is the same in experiment [20]. As to the kind of experiment: Relative effect on seminal vesicle weight in adult and castrated mice at 1000 ug dose. Format: functional, tissue-based. The essentials: as §5

Structures are written as SMILES.

T1 sequence (O08537 whole entry, looked up): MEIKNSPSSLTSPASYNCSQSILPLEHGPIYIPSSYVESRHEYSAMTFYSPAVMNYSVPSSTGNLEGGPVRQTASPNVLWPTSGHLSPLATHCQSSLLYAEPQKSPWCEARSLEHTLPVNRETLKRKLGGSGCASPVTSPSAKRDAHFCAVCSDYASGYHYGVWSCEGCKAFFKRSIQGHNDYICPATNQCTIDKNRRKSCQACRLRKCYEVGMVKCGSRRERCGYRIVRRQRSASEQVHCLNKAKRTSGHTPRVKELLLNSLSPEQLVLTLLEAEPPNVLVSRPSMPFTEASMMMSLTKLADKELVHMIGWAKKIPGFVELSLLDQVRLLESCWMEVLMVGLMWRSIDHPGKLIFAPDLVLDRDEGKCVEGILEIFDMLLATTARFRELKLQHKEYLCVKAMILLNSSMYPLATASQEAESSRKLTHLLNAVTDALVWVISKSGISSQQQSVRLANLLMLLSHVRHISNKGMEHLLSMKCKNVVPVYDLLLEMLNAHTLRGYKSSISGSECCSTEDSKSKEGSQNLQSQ
T1 sequence (P19785 whole entry, looked up): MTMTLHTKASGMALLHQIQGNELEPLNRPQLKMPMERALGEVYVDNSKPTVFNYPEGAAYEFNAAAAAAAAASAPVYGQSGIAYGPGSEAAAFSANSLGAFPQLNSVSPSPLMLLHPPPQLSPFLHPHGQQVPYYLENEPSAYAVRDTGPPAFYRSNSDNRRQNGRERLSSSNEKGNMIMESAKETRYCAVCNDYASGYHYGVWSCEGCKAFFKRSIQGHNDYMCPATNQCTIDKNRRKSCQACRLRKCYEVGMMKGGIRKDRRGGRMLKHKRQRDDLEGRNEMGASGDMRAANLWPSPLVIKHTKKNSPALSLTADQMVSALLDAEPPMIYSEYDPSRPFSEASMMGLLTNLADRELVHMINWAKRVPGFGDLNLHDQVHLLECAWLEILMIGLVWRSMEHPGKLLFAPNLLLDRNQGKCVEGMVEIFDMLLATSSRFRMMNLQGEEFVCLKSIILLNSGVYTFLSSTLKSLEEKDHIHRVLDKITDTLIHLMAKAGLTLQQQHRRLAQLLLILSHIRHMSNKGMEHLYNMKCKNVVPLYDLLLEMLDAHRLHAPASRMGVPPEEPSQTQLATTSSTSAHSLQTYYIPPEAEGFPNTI

Usually T/C stands for the ratio of treated to control. The inhibition is how much of the control response was suppressed. Low values mean a weak effect, high ones a strong effect. `CCC1Cc2cc(OC(C)=O)ccc2-c2cc3cc(OC(C)=O)ccc3n21` (stereo unspecified): the T/C came out at 74% with MDA-MB-231 [1]; 4% with MCF7 [2]; 25% with MCF7 [5]; 4% in the experiment with MDA-MB-231 [6]; 8% with MCF7 [10]; 4% in the experiment on MDA-MB-231 [15]. The T/C in the experiment with MDA-MB-231 [17] came out at 4%; with MCF7 [18] it was 63%. Also, the Effect in experiment [3] was 42.6; in [4] it was 18.5; in experiment [8], 35.8; in experiment [14], 25.5; in [16], 39.5. For the same compound, the RBA in experiment [7] is 17; in the experiment filed under Bos taurus, 0.13. The Relative seminal vesicle weight turned out to be 132 in experiment [9], 187 in experiment [19] and 38.3 in [20]. Besides, the inhibition in experiment [11] is 34.1%; in experiment [12], 67%; in experiment [13], 12.2%.
